Measured values as given in the EternaBench riboswitch data.

Tested on: MS2 coat protein
Test: apparent Kd, MS2 coat protein; higher = weaker binding; RNA-MaP array; FMN 200 µM where present
Summary of the method: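 Each design was made on Illumina sequencing-chip clusters by stalled E. coli RNA polymerase and titrated with SNAP-549-labelled MS2 coat protein from 0.7 or 1.5 nM, doubling to 3 µM, in the absence and then the presence of constant ligand. The buffer was 100 mM Tris-HCl pH 7.5, 80 mM KCl, 4 mM MgCl2, BSA, DTT, yeast tRNA and Tween-20. The apparent Kd is the median of filtered per-cluster fits of binding curves, with green signal normalised to red-channel RNA signal and control-cluster median Fmax.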

[1] = designed as: OFF switch for flavin mononucleotide, no ligand
[2] = ligand present: flavin mononucleotide, designed as: OFF switch for flavin mononucleotide
[3] = designed as: ON switch for flavin mononucleotide, no ligand
[4] = ligand present: flavin mononucleotide, designed as: ON switch for flavin mononucleotide

Row | Sequence | apparent Kd [1] [nM] | apparent Kd [2] [nM] | apparent Kd [3] [nM] | apparent Kd [4] [nM]
1 | GUCAGCUCGUGAGGAUAUACAACACUGCUUCGGCAGUGUAUUAAGAUCACAUGAGGAUCACCCAUGUAGAAGGCACGAGCUGAC | 12.9 | 251 | – | –
2 | GUCAGCUCGUGAGGAUAUACAACACUGCUUCGGCAGUGUAUUAGGAUCACAUGAGGAUCACCCAUGUAGAAGGCACGAGCUGAU | 16.3 | 323 | – | –
3 | GUCAGCUCGUGAGGAUAUACAACACUGCUUCGGCAGUGUAUUCAGAUCACAUGAGGAUCACCCAUGUAGAAGGCACGAGCUGAU | 12.8 | 206 | – | –
4 | GUCAGCUCGUGAGGAUAUACAACACUGCUUGGGCAGUGUAUUAAGAUCACAUGAGGAUCACCCAUGUAGAAGGCACGAGCUGAU | 13.9 | 216 | – | –
5 | GUCAGCUCGUGAGGAUAUACAUAAUCCUAAGAUCACAUGAGGAUCACCCAUGUAGAAGGCACGAGCUGAUAAGCACGAAAGUGC | 8.89 | 50.2 | – | –
6 | GUCAGCUCGUGAGGAUAUACAUGUGCUGGAAACAGCAUUAAAUAAUUCACAUGAGGAUCACCCAUGUAGAAGGCACGAGCUGAU | 16.8 | 33.8 | – | –
7 | GUCAGUCGAGGAUAUACGAUCGUGCUUCGGCACGUAAGAUCACAUGAGGAUCACCCAUGUAGAAGGCGACUGAC | 32.5 | 257 | – | –
8 | GUCAUCGCAUGAGGAUAUGGCACCGUUUCGGUGCCAGAAGGCAUGUCAAAUGACAUGAGGAUCACCCAUGUAGUUAAGAUGGCA | – | – | 229 | 17
9 | GUCCCGAGGGAGAAGGGCUAGGAGGUCCAGCUUAUGUGUGUUGCAACAUGAGGAUCACCCAUGUAGCAGGAUAUCCCUUGUACA | 52.2 | 219 | – | –
10 | GUCCCUACAUGAGGAUCACCCAUGUGGGCGGUAAGGAGCCCACAGGAUAUGCGAAGUAGGACAUAGCAGAAGGGUGGUGUUCAG | – | – | 146 | 97.3
11 | GUCCUUAGCGAGGAUAUCGGGCGGGUUUUUGUUUGAGAAGGCGUGACAUGAGGAUCACCCAUGUGGCGCGUGGG | 39.2 | 69.7 | – | –
12 | GUCGACCUAUUCGUCAGACUCUCACAGGAUAUACGAUACACAUGAGGAUCACCCAUGUAGAUAACGUAGAAGGGUGAUUCCGGU | – | – | 66.7 | 27.7
13 | GUCGAUCACCAGAAGGACAUGAGGAUCACCCAUGUAGGAUAUGGGUAAGACGUCACAUUGGCGUGCAAACGUUUGCGUUCGUAC | – | – | 11.9 | 6.42
14 | GUCGGAAACGACAAAAGUAUGGAUCCAGAAGGCAUGAAACAUGAGGAUCACCCAUGUCAAAGACAUGAGGAUAUGGAUCCAUAC | – | – | 4.06 | 3.19
15 | GUCGGAAACGACAAUGAUAGGACUGAGGAUAUACAUAAGUAAGUCCACACAUGAGGAUCACCCAUGUAGAAGGCAGUCCUAUCU | 21.9 | 187 | – | –
16 | GUCGGAUGUAUAGGAUAUCGACUGGAAUACAGUCGAGAAGGAUACAUGAGGAUCACCCAUGUAAUAAUAAUAAUAAUAACCGAC | 12.5 | 24 | – | –
17 | GUCGGGUCUCACGCGUCGGUCCACAUGAGGAUCACCCAUGUCAAGGAUAUAGCGUCUUCCGGGCGUUAGAAGGUGGCCAUUGGU | 26.6 | 61 | – | –
18 | GUCGUGCAGCUUUGCUGUACGAGUACAUGAGGAUCACCCAUGUAGGAUAUGGUACGCUUUGCGUGCCAGAAGGACGUGCGUUGG | 48 | 134 | – | –
19 | GUCGUUUCUGAGGAUAUUAUUUUUUUCGAUUGAUAAGAAGGCAGUACAUGAGGAUCACCCAUGUGGGUUGUCUG | 30 | 97.3 | – | –
20 | GUCUCGAUGUAGAAGGCCGCGUCCGGCUCACGCGGAGGAUAUACAUGAGGAUCACCCAUGUGUCUGUGGCUUAUAUGUUACGGA | 70.8 | 68.3 | – | –
21 | GUCUGGCUAGGAUAUACAGUGUCCACGAGUUAGUUGCUCUAACAUGAGGAUCACCCAUGUAGAAGGAGCGAGAA | 20.5 | 63.7 | – | –
22 | GUCUUACAUGAGGAUCACCCAUGUGAGGAUAUAUGUGGUGUUGAGAAAUUGGUGUUGUAUAGAAGGCGCGUGAU | 25.5 | 24.8 | – | –
23 | GUCUUCCUAGGAUAUACAUGAGGAUCACCCAUGUACAGUUUCGUCAAAGGAUAAUCGCGUAGAAGGAGGUGGAU | 16.5 | 23.6 | – | –
24 | GUCUUGUUAGGAUAUCUUACUUUUGCAUCAUAGUAACCAUUGGAGAAGGGACAUGAGGAUCACCCAUGUUUGGU | 34.6 | 30 | – | –
25 | GUGAACCGUAGGUCGCUGGCUGCACAGGAUAUGAAGGCGUACAUGAGGAUCACCCAUGUUCCCUAUCAGAAGGGUGACAGGAAA | – | – | 14.8 | 8.85
26 | GUGACGAAUGUAGGAUAUGCUGAGGAAUACUCAGCAGAAGGACAUGAGGAUCACCCAUGUACUAAUAGUGAUAAUAAACGUCAC | 15.6 | 77.6 | – | –
27 | GUGACGAUGUAAGGAUAUGCUGAGGAUAACUCAGCAGAAGGUACAUGAGGAUCACCCAUGUAACGUCACAAUAAUAAUAAUAAU | 12.3 | 22.9 | – | –
28 | GUGAGUAGUCAGGAUAUGCUGUACAAAAGUACAGCAGAAGGGAUUACAUGAGGAUCACCCAUGUUUACUUCAUG | 73.1 | 279 | – | –

Row | Sequence | apparent Kd [1] [nM] | apparent Kd [2] [nM] | apparent Kd [3] [nM] | apparent Kd [4] [nM]
29 | GUGAUCUGAGUGAGGAUAUCCUUUAAGUAAUUGCAGGAGAAGGCACAUGAGGAUCACCCAUGUACAUCUUCGCG | 36.1 | 119 | – | –
30 | GUGCAAUGAGGAUAUACGUAGGUGAACAUCUGUGUGCUCCUACAUGAGGAUCACCCAUGUAGAAGGCAUGUCAC | 12.3 | 22.6 | – | –
31 | GUGCACACUCGAGGAUAUCGGAGAGGACUCCUUCGAGAAGGCGAUUCGUGCCGUGUUAUUCUGGACAUGAGGAUCACCCAUGUG | – | – | 126 | 38.2
32 | GUGCACACUCGAGGAUAUCGGAGUUUUUUUCUUCGAGAAGGCGAUUCGUGCCGUGUUAUUUUGGACAUGAGGAUCACCCAUGUG | – | – | 79.9 | 34.4
33 | GUGCACAUUCGAGGAUAUCGGAGAGAGAUCGUUCGAGAAGGCGAUUCAUGAUGUAUUAUCCUGGACAUGAGGAUCACCCAUGUG | – | – | 105 | 89.3
34 | GUGCAUACGUGAGGAUAUGUAUUAGAUAGUGGUACAGAAGGCAUGUCAGAUGACAUGAGGAUCACCCAUGUUGGCACAAUGCGC | – | – | 137 | 30.5
35 | GUGCCGAACCUAGGAUAUCUUAUCGGGUUCCGCCGUGGCUUAGCGACAUGAGGAUCACCCAUGUAAGAGAAGGAGGUGGCGGAG | 128 | 135 | – | –
36 | GUGCCGUUGGCUCGACGACCGCUGCAGGAUAUCACAUGAGGAUCACCCAUGUGACUCUGCCCAUGUGAGAAGGGCGGCUGUGUG | 18.9 | 34.7 | – | –
37 | GUGCCUUGGAAGAAGGCCGAUAGCAAAGCUAUCGGAGGAUAUUCAUACCGGAAACGGACAUGAGGAUCACCCAUGUGGCACAAA | – | – | 15.3 | 6.96
38 | GUGCCUUGGGAGAAGGUUAUUAGCAAAGCUAUUAAAGGAUAUUCAUACCGGAAACGGACAUGAGGAUCACCCAUGUGGCACAAA | – | – | 1630 | 122
39 | GUGCCUUGGUAGAAGGCCCAAUGCAAAGCAUAGGGAGGAUAUACAUAUAAUAAAUAAACAUGAGGAUCACCCAUGUGGCACAAA | – | – | 10.8 | 10.4
40 | GUGCGAGUGCCACAGGAUAUACGUGGAUCGACAUGAGGAUCACCCAUGUAUAUCCUAAUAAUUGCGUAGAAGGGUGGUCAGUCGG | – | – | 786 | 289
41 | GUGCGGUGAGGAUAUACGUAGGUGAAAAUCUGUGUGCUCCUACAUGAGGAUCACCCAUGUAGAAGGCAUGUCAC | 15.5 | 27.8 | – | –
42 | GUGCUUUGGGAGAAGGCCGUAUGCAAAGCAUACGGAGGAUAUUCAUACCGGAAACGGACAUGAGGAUCACCCAUGUGGCACAAA | – | – | – | 44.6
43 | GUGGCUAGUGCAGGAUAUUAGUGCGUGUAGUAUUGAGAAGGGCACAUGAGGAUCACCCAUGUGAUCAAUCACUGUUAAGGUCGC | 79.7 | 76.5 | – | –
44 | GUGGUAUUCGUAGGAUAUCCGUCGCCACCGUGUGGAGAAGGACGAACAUGAGGAUCACCCAUGUAUCAUGGUGUGGACGCUGUC | 92.1 | 86.6 | – | –
45 | GUGGUCAGACAUGAGGAUCACCCAUGUGGAAUAAAUAAGGACAAGGAUAUGGAAUAUAGGAUAUACCAGAAGGUGUGGUUGGUG | – | – | 70 | 86
46 | GUGGUCAGACAUGAGGAUCACCCAUGUGGAAUAAAUAAGGAGAAGGAUAUAGAAUAUAGGAUAUACUAGAAGGUCUGGUUGGUG | – | – | 67.3 | 73.1
47 | GUGGUCAGACAUGAGGAUCACCCAUGUGGAAUAAAUAAGGUUUAGGAUAUGGAAUAUAGGAUAUACCAGAAGGAAGGGUUGGUG | – | – | 125 | 135
48 | GUGUAGAUAGGAUAUGCUUAGAGCUUACGAAAGUAGGCUCUACAUGAGGAUCACCCAUGUAGAAGGGUCUACAC | 31.3 | 19.1 | – | –
49 | GUGUAGUCAGGAUAUACAUAGGAAGAGAAGAGAAGAGAAGGACAUGAGGAUCACCCAUGUAGAAGGGACAGUGU | 46.7 | 40.9 | – | –
50 | GUGUGAAUAGGAGGAUAUAUACAACAUGAGGAUCACCCAUGUACCCGUGUAGUAGAAGGUUUGUUUUUAUAUAAUAUUAUAUUU | – | – | 26.8 | 21.6
51 | GUGUGCUGAGGAUAUACAGAGGAAGAUAAGAUAAGAUAAUGACAUGAGGAUCACCCAUGUAGAAGGCAGAGUGU | 29.7 | 42.4 | – | –
52 | GUGUGCUGAGGAUAUACAUAGGAAGAGAAGAGAAGAGAAGGACAUGAGGAUCACCCAUGUAGAAGGCAGAGUGU | 28.2 | 33.3 | – | –
53 | GUUAAGUGAGGAUAUGGUGAGUAGUGCCUGAGCGCUGCUCACCAGAAGGCACAUGAGGAUCACCCAUGUAUAAC | 23 | 36 | – | –
54 | GUUAUAAAGGUAGGAUAUUGUAUUAUAAUUAAAUAAGAAGGAUCUCACAUGAGGAUCACCCAUGUAAGAGGAUCACCCAUGUAG | 20.1 | 14.6 | – | –
55 | GUUAUACAUGAGGAUCACCCAUGUCAAUGUAGUCGAGGAUAUGGGCAGCUAUGAGGCGUACUAGAAGGCGAUGAGU | – | – | 156 | 44.5
